In ChEMBL document CHEMBL1133005, “Improving the oral bioavailability of the iron chelator HBED by breaking the symmetry of the intramolecular H-bond network” (J Med Chem, 2000):

What was measured:
Type in all cases: physicochemical
[1] = Partition coefficient (logP) (cyclohexane)
Method in brief: (§1)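 Free-ligand partition coefficients are measured by the pH-metric technique. This uses two linked titrations: a normal aqueous titration, then a two-phase titration in the presence of the partition solvent.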

[2] = Evaluated for ionization constant (pKa2) by titrations performed in absence of cosolvent and at a dielectric constant of 78; details: no cosolvent, dielectric constant 78; read-out: pKa2
[3] = Partition coefficient (logP); details: octanol/water; method in brief: as §1
[4] = Evaluated for ionization constant (pKa5) by titrations performed in absence of cosolvent and at a dielectric constant of 78; details: no cosolvent; read-out: pKa5
Method in brief: (§2)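 Potentiometric pH titration. The electrode is calibrated with pH 7.00 phosphate buffer. A blank titration before each set standardizes the electrode by a nonlinear semiempirical equation, and readings are converted to the concentration scale pcH = −log[H+]. Runs use varying amounts of MeOH or EtOH cosolvent, and aqueous pKa values are extrapolated by the Yasuda–Shedlovsky method. Low pKa values (pH < 2) are determined by spectrophotometric titration.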

[5] = Evaluated for ionization constant (pKa1) by titrations performed in absence of cosolvent and at a dielectric constant of 78; details: no cosolvent, dielectric constant 78; read-out: pKa1
[6] = Evaluated for ionization constant (pKa4) by titrations performed in absence of cosolvent and at a dielectric constant of 78; details: no cosolvent; read-out: pKa4
[7] = Evaluated for ionization constant (pKa4) by titrations performed in the presence of EtOH at a dielectric constant of 63; details: EtOH cosolvent; read-out: pKa4
Method in brief: (§3)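 pH-metric titration in mixed water/cosolvent media (MeOH or EtOH, depending on the ligand) at several cosolvent proportions, each proportion setting the dielectric constant. Electrode calibrated with pH 7.00 phosphate buffer and standardized after a blank titration by a nonlinear semiempirical fit. Readings were converted to pcH to give concentration-scale constants.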

[8] = Evaluated for ionization constant (pKa3) by titrations performed in the presence of EtOH at a dielectric constant of 63; details: EtOH cosolvent; read-out: pKa3; method in brief: as §3
[9] = Evaluated for ionization constant (pKa2) by titrations performed in the presence of EtOH at a dielectric constant of 63; details: EtOH cosolvent, dielectric constant 63; read-out: pKa2; method in brief: as §3
[10] = Evaluated for ionization constant (pKa3) by titrations performed in absence of cosolvent and at a dielectric constant of 78; details: no cosolvent; read-out: pKa3
[11] = Partition coefficient (logP) (chloroform); method in brief: as §1
[12] = Evaluated for ionization constant (pKa2) by titrations performed in the presence of EtOH and at a dielectric constant of 57; details: EtOH cosolvent, dielectric constant 57; read-out: pKa2; method in brief: as §3
[13] = Evaluated for ionization constant (pKa2) by titrations performed in the presence of EtOH and at a dielectric constant of 52; details: EtOH cosolvent, dielectric constant 52; read-out: pKa2; method in brief: as §3
[14] = Evaluated for ionization constant (pKa3) by titrations performed in the presence of EtOH and at a dielectric constant of 57; details: EtOH cosolvent; read-out: pKa3; method in brief: as §3
[15] = Evaluated for ionization constant (pKa3) by titrations performed in the presence of EtOH and at a dielectric constant of 63; details: EtOH cosolvent; read-out: pKa3; method in brief: as §3
[16] = Evaluated for ionization constant (pKa4) by titrations performed in the presence of EtOH and at a dielectric constant of 63; details: EtOH cosolvent; read-out: pKa4; method in brief: as §3
[17] = Evaluated for ionization constant (pKa3) by titrations performed in the presence of EtOH and at a dielectric constant of 52; details: EtOH cosolvent; read-out: pKa3; method in brief: as §3
[18] = Evaluated for ionization constant (pKa4) by titrations performed using the method of Yasuda and Shedlovsky; details: read-out: pKa4; method in brief: as §2
[19] = Evaluated for ionization constant (pKa1) by titrations performed using method of Yasuda and Shedlovsky; details: read-out: pKa1
Method in brief: (§4)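 Aqueous constants were extrapolated by the Yasuda–Shedlovsky method from pH-metric titrations run at several MeOH or EtOH cosolvent levels. Electrode calibrated with pH 7.00 phosphate buffer and standardized after a blank titration. Values are expressed on the pcH (-log[H+]) concentration scale.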

[20] = Evaluated for ionization constant (pKa3) by titrations performed using the method of Yasuda and Shedlovsky; details: read-out: pKa3; method in brief: as §4
[21] = Evaluated for ionization constant (pKa2) by titrations performed using method of Yasuda and Shedlovsky; details: read-out: pKa2; method in brief: as §4
[22] = Evaluated for ionization constant (pKa4) by titrations performed in the presence of EtOH and at a dielectric constant of 52; details: EtOH cosolvent; read-out: pKa4; method in brief: as §3
[23] = Evaluated for ionization constant (pKa4) by titrations performed in the presence of EtOH and at a dielectric constant of 57; details: EtOH cosolvent; read-out: pKa4; method in brief: as §3
[24] = Evaluated for ionization constant (pKa4) by titrations performed in presence of MeOH solvent at a dielectric constant of 62; details: MeOH cosolvent; read-out: pKa4; method in brief: as §3
[25] = Evaluated for ionization constant (pKa5) by titrations performed in presence of MeOH solvent at a dielectric constant of 56; details: MeOH cosolvent; read-out: pKa5; method in brief: as §2
[26] = Evaluated for ionization constant (pKa2) by titrations performed in presence of MeOH solvent at a dielectric constant of 62; details: MeOH cosolvent, dielectric constant 62; read-out: pKa2; method in brief: as §3
[27] = Evaluated for ionization constant (pKa4) by titrations performed in presence of MeOH solvent at a dielectric constant of 78; details: MeOH cosolvent; read-out: pKa4
[28] = Evaluated for ionization constant (pKa3) by titrations performed in presence of MeOH solvent at a dielectric constant of 49; details: MeOH cosolvent; read-out: pKa3; method in brief: as §3
[29] = Evaluated for ionization constant (pKa5) by titrations performed in presence of MeOH solvent at a dielectric constant of 49; details: MeOH cosolvent; read-out: pKa5; method in brief: as §2
[30] = Evaluated for ionization constant (pKa1) by titrations performed in absence of a cosolvent at a dielectric constant of 78; details: no cosolvent, dielectric constant 78; read-out: pKa1
[31] = Evaluated for ionization constant (pKa2) by titrations performed in presence of MeOH solvent at a dielectric constant of 49; details: MeOH cosolvent, dielectric constant 49; read-out: pKa2; method in brief: as §3
[32] = Evaluated for ionization constant (pKa4) by titrations performed in presence of MeOH solvent at a dielectric constant of 56; details: MeOH cosolvent; read-out: pKa4; method in brief: as §3
[33] = Evaluated for ionization constant (pKa5) by titrations performed using the method of Yasuda and Shedlovsky; details: read-out: pKa5; method in brief: as §2
[34] = Evaluated for ionization constant (pKa3) by titrations performed in presence of MeOH solvent at a dielectric constant of 62; details: MeOH cosolvent; read-out: pKa3; method in brief: as §3
[35] = Evaluated for ionization constant (pKa3) by titrations performed in presence of MeOH solvent at a dielectric constant of 56; details: MeOH cosolvent; read-out: pKa3; method in brief: as §3
[36] = Evaluated for ionization constant (pKa5) by titrations performed in presence of MeOH solvent at a dielectric constant of 62; details: MeOH cosolvent; read-out: pKa5; method in brief: as §2
[37] = Evaluated for ionization constant (pKa4) by titrations performed in presence of MeOH solvent at a dielectric constant of 49; details: MeOH cosolvent; read-out: pKa4; method in brief: as §3
[38] = Evaluated for ionization constant (pKa2) by titrations performed in presence of MeOH solvent at a dielectric constant of 56; details: MeOH cosolvent, dielectric constant 56; read-out: pKa2; method in brief: as §3

CCOC(=O)CN(CCN(CC(=O)[O-])Cc1ccccc1O)Cc1ccccc1O.[Na+]
logP [1]: -1.3 | pKa [2]: 10.9 | logP [3]: 1.15 | pKa [4]: 0.9 | pKa [5]: 12.3 | pKa [6]: 2.91 | pKa [7]: 2.75 | pKa [8]: 7.5 | pKa [9]: 11.4 | pKa [10]: 7.64 | logP [11]: 0.18

CCOC(=O)CN(CCN(CC(=O)OCC)Cc1ccccc1O)Cc1ccccc1O
logP [1]: 3.22 | pKa [12]: 11.6 | pKa [13]: 11.8 | logP [3]: 3.35 | pKa [14]: 5.25 | pKa [15]: 5.45 | pKa [16]: 1.42 | pKa [17]: 5.09 | pKa [18]: 1.8 | pKa [19]: 12.2 | pKa [20]: 5.7 | pKa [21]: 10.9 | pKa [22]: 1.05 | pKa [23]: 1.21 | logP [11]: 3.35

COC(=O)CN(CCN(CC(=O)[O-])Cc1ccccc1O)Cc1ccccc1O.[Na+]
pKa [24]: 2.68 | logP [1]: < -2 | pKa [25]: 0.97 | pKa [26]: 11.8 | pKa [27]: 2.61 | pKa [2]: 10.9 | logP [3]: 0.5 | pKa [28]: 7.41 | pKa [29]: 0.9 | pKa [30]: 12.1 | pKa [31]: 12.2 | pKa [32]: 2.77 | pKa [18]: 2.49 | pKa [20]: 7.68 | pKa [33]: 1.3 | pKa [21]: 11.5 | pKa [34]: 7.56 | pKa [10]: 7.67 | pKa [35]: 7.48 | pKa [36]: 1.15 | pKa [37]: 2.94 | pKa [38]: 12.1 | logP [11]: -0.29
